The record followed here is ChEMBL document CHEMBL1139351, “Synthesis and biological evaluation of vinca alkaloids and phomopsin hybrids” (J Med Chem, 2009).

Broadly, the IC50 is the concentration that gives 50% inhibition.

One assay relates to KB. Description: Cytotoxicity against human KB cells after 72 hrs. The format is functional, cell-based. The gist of the method:
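KB human cells; growth followed for 72 h of drug exposure; IC50 taken as the concentration giving 50% growth inhibition.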

A short description of assay [1]: Inhibition of tubulin polymerization assessed as ratio of IC50 for compound to IC50 for vinblastin by UV spectrophotometry. The gist of the method: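 Microtubular protein purified from mammalian brain. Drug added from ethanol at several concentrations to free tubulin at 0 °C, then shifted to 37 °C. Assembly followed as OD at 350 nm for 1 min. Maximum assembly rate compared with a drug-free sample, giving IC50. Ratio taken against a vinblastine IC50 measured the same day on the same tubulin preparation.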

Assay [2] addresses Tubulin beta-5 chain (Homo sapiens) (UniProt P07437). Description: Inhibition of beta tubulin nucleotide site assessed as inhibition of displacement of cold GDP by [alpha32P]GTP at 40 uM by rapid filtration technique.
Assay [3] shares this target. Description: Inhibition of beta tubulin nucleotide site assessed as inhibition of displacement of cold GDP by [alpha32P]GTP at 20 uM by rapid filtration technique. Set-up: scale not given: the % may be the effect or the level left.
Assay [4] has the same target. Description: Inhibition of beta tubulin nucleotide site assessed as inhibition of displacement of cold GDP by [alpha32P]GTP by rapid filtration technique relative to phomopsin A.
The target is the same in assay [5]. Description: Inhibition of beta tubulin nucleotide site assessed as displacement of cold GDP by [alpha32P]GTP at 100 uM by rapid filtration technique. Set-up: scale not given: the % may be the effect or the level left.
Assay [6] in a line: Inhibition of tubulin polymerisation by UV spectrophotometry. In a few lines:
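Microtubular protein purified from mammalian brain. Drug in ethanol at several concentrations added to free tubulin at 0 °C, then shifted to 37 °C. Assembly followed as optical density at 350 nm for 1 min. Maximum assembly rate compared with a no-drug sample. IC50 derived from several concentrations and compared with vinblastine run the same day on the same tubulin preparation.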

Active and inactive are the calls of the source. The calls are words filed in the database; no cut-off is given here.

Chain of Tubulin beta-5 chain (Homo sapiens) (P07437 whole entry): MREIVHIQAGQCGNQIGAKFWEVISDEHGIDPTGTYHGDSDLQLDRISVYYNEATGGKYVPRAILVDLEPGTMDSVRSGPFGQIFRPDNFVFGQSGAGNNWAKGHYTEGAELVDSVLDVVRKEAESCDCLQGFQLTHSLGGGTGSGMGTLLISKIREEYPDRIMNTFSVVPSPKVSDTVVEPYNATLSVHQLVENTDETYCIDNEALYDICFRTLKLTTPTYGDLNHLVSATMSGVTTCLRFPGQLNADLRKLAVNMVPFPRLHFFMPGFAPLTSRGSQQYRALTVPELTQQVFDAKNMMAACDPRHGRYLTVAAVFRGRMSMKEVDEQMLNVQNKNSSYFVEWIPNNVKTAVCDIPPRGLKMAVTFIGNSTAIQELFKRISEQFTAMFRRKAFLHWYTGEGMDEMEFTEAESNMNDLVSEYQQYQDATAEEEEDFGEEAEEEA

`CCC1=C[C@@H]2CN(C1)Cc1c([nH]c3ccccc13)[C@@](C(=O)OC)(c1cc3c(cc1OC)N(C)[C@H]1[C@@](O)(C(=O)OC)[C@H](OC(C)=O)[C@]4(CC)C=CCN5CC[C@]31[C@@H]54)C2` (stereo in doubt; 3) [VINORELBINE] gave an IC50 in the assay with KB (kb) of 40 nM.
Same read-out and setting: for `CCC1=C[C@@H]2CN(C1)Cc1c([nH]c3ccccc13)[C@@](C(=O)OC)(c1cc3c(cc1OC)N(C)[C@H]1[C@@](O)(C(=O)OC)[C@H](OC(C)=O)[C@]4(CC)C=CCN5CC[C@]31[C@@H]54)C2` (stereo in doubt; 4) [VINORELBINE] the value was 1 nM.
As for `CCC1=C[C@@H]2C[C@](C(=O)OC)(c3cc4c(cc3OC)N(C)[C@H]3[C@@](O)(C(=O)OC)[C@H](OC(C)=O)[C@]5(CC)C=CCN6CC[C@]43[C@@H]65)c3[nH]c4ccccc4c3CC[N+](CC(=O)N3CCC[C@H]3C(=O)N[C@H](C(=O)N[C@@H](CC(=O)O)C(=O)O)[C@@H](C)CC)(C1)C2`, the Ratio IC50 in assay [1] turned out to be 2. For the same molecule, the IC50 with KB (Homo sapiens, KB, 72 h) came to 100 nM.
In the same order, the values of `CCC1=C[C@@H]2C[C@](C(=O)OC)(c3cc4c(cc3OC)N(C)[C@H]3[C@@](O)(C(=O)OC)[C@H](OC(C)=O)[C@]5(CC)C=CCN6CC[C@]43[C@@H]65)c3[nH]c4ccccc4c3C[N+](CC(=O)N3CCC[C@H]3C(=O)N[C@H](C(=O)OCc3ccccc3)[C@@H](C)CC)(C1)C2` are 9.4 and 50 nM.
For the molecule `CCC1=C[C@@H]2C[C@](C(=O)OC)(c3cc4c(cc3OC)N(C)[C@H]3[C@@](O)(C(=O)OC)[C@H](OC(C)=O)[C@]5(CC)C=CCN6CC[C@]43[C@@H]65)c3[nH]c4ccccc4c3CC[N+](CC(=O)N3CCC[C@H]3C(=O)N[C@H](C(=O)N[C@@H](CC(=O)OCc3ccccc3)C(=O)OCc3ccccc3)[C@@H](C)CC)(C1)C2`, the outcome in assay [2], in assay [3] and in assay [4] was inactive. For the same molecule, the Ratio IC50 in assay [1] was 1.3. In addition, the Activity in assay [5] was found to be 55%. In the assay on KB (Homo sapiens, KB, 72 h), this molecule registered an IC50 of 700 nM.
Regarding `CC[C@]1(O)C[C@@H]2CN(CCc3c([nH]c4ccccc34)[C@@](C(=O)OC)(c3cc4c(cc3OC)N(C)[C@H]3[C@@](O)(C(=O)OC)[C@H](OC(C)=O)[C@]5(CC)C=CCN6CC[C@]43[C@@H]65)C2)C1` [VINBLASTINE], the IC50 in assay [6] stood at 2100 nM; with KB (Homo sapiens, KB, 72 h), 1 nM. Moreover, the Ratio IC50 in assay [1] worked out at 1. Also, the Activity in assay [3] turned out to be 25%.
Consider `CCC1=C[C@@H]2C[C@](C(=O)OC)(c3cc4c(cc3OC)N(C)[C@H]3[C@@](O)(C(=O)OC)[C@H](OC(C)=O)[C@]5(CC)C=CCN6CC[C@]43[C@@H]65)c3[nH]c4ccccc4c3CC[N+](CC(=O)N3CCC[C@H]3C(=O)N[C@H](C(=O)OCc3ccccc3)[C@@H](C)CC)(C1)C2`, for which the Ratio IC50 in assay [1] stood at 1.4. The molecule further came in with an IC50 with KB (Homo sapiens, KB, 72 h) of 300 nM.
In the same order, the values of `CCC1=C[C@@H]2C[C@](C(=O)OC)(c3cc4c(cc3OC)N(C)[C@H]3[C@@](O)(C(=O)OC)[C@H](OC(C)=O)[C@]5(CC)C=CCN6CC[C@]43[C@@H]65)c3[nH]c4ccccc4c3CC[N+](CC(=O)N3CCC[C@H]3C(=O)OC)(C1)C2` are 0.9 and 80 nM.
In the same order, the values of `CCC1=C[C@@H]2C[C@](C(=O)OC)(c3cc4c(cc3OC)N(C)[C@H]3[C@@](O)(C(=O)OC)[C@H](OC(C)=O)[C@]5(CC)C=CCN6CC[C@]43[C@@H]65)c3[nH]c4ccccc4c3C[N+](CC(=O)N3CCC[C@H]3C(=O)OC)(C1)C2` are 2 and 100 nM.
In the case of `CC[C@H](C)[C@H](NC(=O)[C@@H]1CCCN1C(=O)[C@H]1NC(=O)[C@H](C(C)C)NC(=O)[C@@H](NC)[C@@H](O)c2cc(Cl)c(O)c(c2)O[C@]1(C)CC)C(=O)NC(CC(=O)O)C(=O)O` (mixture of isomers), in assay [6], the IC50 is 400 nM.
Molecule `C=C(C)[C@@H]1NC(=O)[C@@H](NC)[C@@H](O)c2cc(Cl)c(O)c(c2)O[C@](C)(CC)[C@@H](C(=O)N2CC=C[C@H]2C(=O)N/C(C(=O)N/C(=C/C(=O)O)C(=O)O)=C(\C)CC)NC1=O` [PHOMOPSIN A] registered an IC50 in assay [6] of 560 nM. Besides, the outcome in assay [3] was Active.
Regarding `CCC1=C[C@@H]2C[C@](C(=O)OC)(c3cc4c(cc3OC)N(C)[C@H]3[C@@](O)(C(=O)OC)[C@H](OC(C)=O)[C@]5(CC)C=CCN6CC[C@]43[C@@H]65)c3[nH]c4ccccc4c3CC[N+](CC(=O)N3CCC[C@H]3C(=O)N[C@H](C(=O)O)[C@@H](C)CC)(C1)C2`, the Ratio IC50 in assay [1] amounted to 1.7. In the assay on KB (Homo sapiens, KB, 72 h), this molecule displayed a half-maximal inhibitory concentration (IC50) of 700 nM.
For `CCC1=C[C@@H]2C[C@](C(=O)OC)(c3cc4c(cc3OC)N(C)[C@H]3[C@@](O)(C(=O)OC)[C@H](OC(C)=O)[C@]5(CC)C=CCN6CC[C@]43[C@@H]65)c3[nH]c4ccccc4c3C[N+](CC(=O)N3CCC[C@H]3C(=O)N[C@H](C(=O)N[C@@H](CC(=O)OCc3ccccc3)C(=O)OCc3ccccc3)[C@@H](C)CC)(C1)C2` the same measures were 1.8 and 1300 nM.
With `CCC1=C[C@@H]2C[C@](C(=O)OC)(c3cc4c(cc3OC)N(C)[C@H]3[C@@](O)(C(=O)OC)[C@H](OC(C)=O)[C@]5(CC)C=CCN6CC[C@]43[C@@H]65)c3[nH]c4ccccc4c3C[N+](CC(=O)N3CCC[C@H]3C(=O)N[C@H](C(=O)N[C@@H](CC(=O)O)C(=O)O)[C@@H](C)CC)(C1)C2`, the Ratio IC50 in assay [1] is 19.4. This molecule also registered an IC50 with KB (Homo sapiens, KB, 72 h) of 400 nM.
In the same order, the values of `CCC1=C[C@@H]2C[C@](C(=O)OC)(c3cc4c(cc3OC)N(C)[C@H]3[C@@](O)(C(=O)OC)[C@H](OC(C)=O)[C@]5(CC)C=CCN6CC[C@]43[C@@H]65)c3[nH]c4ccccc4c3C[N+](CC(=O)N3CCC[C@H]3C(=O)N[C@H](C(=O)O)[C@@H](C)CC)(C1)C2` are 9.4 and 90 nM.
